# Compound activity: PubChem, several laboratories
# SENP8 block-1: SENP8 protease inhibition; inhibition, % at 10 µM; Q96LD8; purified SENP8, Z-RLRGG-aminoluciferin cleavage, luminescence; AID 2540; actives 1.2% (n = 330,000); in the data active = inhibition above about 50%
# Target sequence (Q96LD8 whole entry, looked up): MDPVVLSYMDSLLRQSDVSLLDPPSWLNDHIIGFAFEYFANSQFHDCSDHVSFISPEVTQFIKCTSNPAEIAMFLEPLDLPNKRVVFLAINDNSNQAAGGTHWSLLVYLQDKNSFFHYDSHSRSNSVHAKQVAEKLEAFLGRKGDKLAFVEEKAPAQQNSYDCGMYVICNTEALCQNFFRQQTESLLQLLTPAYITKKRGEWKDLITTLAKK
# SENP8 block-2: inhibitors of human SENP8 protease | recombinant SENP8, Nedd8 substrate fluorescence | inhibition, % at 20 µM | actives 0.64% (n = 360,000); in the data active = inhibition mostly above about 40%, no sharp cut-off; inactive = mostly below about 27%
# Platelet DG rel: platelet dense granule release activity; inhibition, %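 (compounds screened at 7.5 µM in platelet-rich plasma)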; human platelet-rich plasma, SFLLRN dense granule ATP release, luminescence; actives 0.22% (n = 300,000);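 active = mean replicate score, as percent of positive control, at or above 50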
# SENP1 inh: SENP1 (human) catalytic domain inhibition; recombinant SENP1 catalytic domain, CyPet-SUMO1-YPet FRET cleavage; inhibition, % at 10 µM; actives 0.21% (n = 360,000);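 active = inhibition at least 30% at 10 µM, raw YFP signal under a set limit, fluorescence ratio 0.5 to 1.5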;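 also: 0% = enzyme with DMSO and 100% = no enzyme wells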
# Target sequence (Q9P0U3 419-644 limits assumed): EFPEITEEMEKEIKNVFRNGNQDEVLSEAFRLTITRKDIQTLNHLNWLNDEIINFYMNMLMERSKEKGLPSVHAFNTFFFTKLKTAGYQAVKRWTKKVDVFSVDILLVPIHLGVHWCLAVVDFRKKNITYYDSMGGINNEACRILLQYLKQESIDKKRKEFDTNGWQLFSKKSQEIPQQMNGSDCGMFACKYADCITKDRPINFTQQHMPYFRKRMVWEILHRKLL
#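 System: Recombinant human SENP1 catalytic domain, His6-tagged | Incubation: Enzyme reaction for 50 min at room temperature, dark | Medium: Tris pH 8 with BME, BSA, NP40 and catalase | Also added: 25 nM SUMO1 FRET substrate | Compound: 10 µM single point, 0.5% DMSO | Measured by: FRET fluorescence in CFP and YFP emission channels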
# SENP6 inh: inhibitors of human SENP6 protease; Recombinant SENP6 catalytic domain, aminoluciferin luminescence; inhibition, % at 10 µM; actives 1.8% (n = 330,000); AID 2599;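 active = inhibition above about 50% at the single tested dose, limit read from the data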;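 also: plate controls were DMSO wells with enzyme for no effect and DMSO wells lacking enzyme for full effect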
# SENP7 block: inhibitors of human SENP7 protease; actives 1.5% (n = 330,000); recombinant SENP7, Z-RLRGG-aminoluciferin luminescence, 40 min; inhibition, % at 5 µM; Q9BQF6;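 active = inhibition above about 50% at the single test dose, limit read from the data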;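 also: plate controls were DMSO with enzyme for no effect and no enzyme buffer wells for full effect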
# SENP8 conf: SENP8 (human) inhibition, single concentration confirmation; purified SENP8, Nedd8-AMC/pro-Nedd8 cleavage fluorescence, 30 min; shares compounds with SENP8 block-2; inhibition, % at 25 µM; actives 15% (n = 1,400); in the data active = inhibition mostly above about 39%, no sharp cut-off; inactive = mostly below about 34%
# * marks the source's active call; other numbers are inactive results; / = no result given. Rows were chosen to be rich in hits. Some 2.6% of all compounds tested hit in one or more screens of this group.
SMILES,SENP8 block-1,SENP8 block-2,Platelet DG rel,SENP1 inh,SENP6 inh,SENP7 block,SENP8 conf
Nc1c(NCCCN2CCOCC2)c2ccccc2oc1=O,4.3,37.5*,-7.5,0.2,5.2,0.5,-6.5
CCCCC(=O)N(C)c1c(CC)nc2c(OCC(N)=O)cccn12,/,5.8,/,-2.6,/,/,/
Cc1ccccc1C(=O)N1CCN(c2ccc([N+](=O)[O-])c(NCc3ccco3)c2)CC1,-2.5,53.4*,2.5,1.1,-9.7,-6.9,26.2
Cc1c(C(=O)Oc2ccc(-c3cnc4ccccc4n3)cc2)cccc1[N+](=O)[O-],20.8,-17.2,10.5,5.1,24.0,2.3,/
CC1=NN(C(N)=S)C(=O)C1N=Nc1cccc2ccccc12 (centres undefined),/,/,9.6,/,/,/,/
O=C(Nc1cccnc1)c1ccc([N+](=O)[O-])s1,2.8,43.2*,/,3.0,10.2,10.2,29.9
O=C(CCC(=O)N1CCc2ccccc2C1)N1CCN(S(=O)(=O)c2ccccc2)CC1,6.6,42.9*,1.0,-4.4,16.7,3.2,63.6*
O=C(N/N=C/c1ccc([N+](=O)[O-])o1)c1ccncc1,-2.0,54.0*,3.6,-0.4,11.5,-8.9,28.3
O=C(Nc1ccc(N2CCCC2)cc1)c1ccccc1[N+](=O)[O-],5.4,35.0*,1.4,3.7,6.7,2.5,21.4
CN(C)c1ccc(N=Cc2ccco2)cc1,-14.4,17.4,/,-1.2,5.7,3.7,/
COc1ccc(NC(=O)CSc2nc(C)c3c(c2C#N)CCCC3)cc1,-1.0,15.5,1.5,-0.2,8.4,1.8,/
CCOC(=O)C1=C(CN2CCSCC2)NC(=O)NC1c1cccc([N+](=O)[O-])c1 (centres undefined),-5.2,43.8*,1.6,0.9,-26.6,-8.7,19.1
CCNc1ccc(C(=O)OCC(=O)NC(C)c2ccccc2)cc1[N+](=O)[O-] (centres undefined),-7.3,40.4*,6.2,11.6,-6.3,-2.2,4.3
O=C(c1ccc(CS(=O)c2ccc(F)cc2)o1)N1CCN(C2CCCCC2)CC1 (centres undefined),6.4,11.0,-14.8,-0.1,-4.7,5.9,/
CN(C)/C=C/C=C1C(=O)CCCC1=O,-8.8,49.3*,7.0,-0.9,-5.8,-5.6,5.6
COc1ccc(C(=O)n2c(N)nc3ccccc32)cc1OC,-13.4,-7.4,1.7,-2.1,9.7,-9.8,/
COc1ccccc1N(C)S(=O)(=O)c1ccc(C(=O)N(C)Cc2ccc(OC(F)F)cc2)cc1,-12.0,8.2,/,0.5,-23.5,6.4,/
O=C(/C(=C(\[O-])c1ccccc1)[n+]1ccc2ccccc2c1)c1ccc(Cl)cc1,11.4,46.3*,9.9,0.9,10.9,18.0,61.7*
CCC(=O)N(CCC(Cc1ccccc1)c1ccc2c(c1)OCO2)Cc1ccccc1F (centres undefined),8.0,40.1*,-0.7,1.8,7.0,2.3,13.6
CCOc1cc2c(C#N)c(N3CCCC3)nc(N)c2c(N)n1,3.1,-269.5,3.5,-13.7,33.5,26.4,/
Cc1ccc(N/C=C/c2onc(C)c2[N+](=O)[O-])cc1,28.6,53.5*,15.9,-34.9,59.6*,77.8*,14.4
COc1ccc(/C=C2\COc3ccccc3C2=O)c(OC)c1,-37.0,-7.2,10.1,-30.7,2.7,-27.3,/
CCOc1ccc(C(c2c(C)[nH][nH]c2=O)c2c(C)[nH][nH]c2=O)cc1OC,-1.6,54.1*,3.3,1.2,-3.4,10.4,34.8
CCN(C[C@H]1N[C@@](Cc2ccccc2)(C(=O)OC)[C@H]2C(=O)N(Cc3ccccc3)C(=O)[C@@H]12)S(=O)(=O)c1ccc(C(C)(C)C)cc1,-9.5,5.3,/,0.3,-4.3,-10.3,/
c1ccc(C2Nc3cccc4cccc(c34)N2)cc1,1.6,-3.8,0.4,5.0,6.1,12.1,/
SMILES,SENP8 block-1,SENP8 block-2,Platelet DG rel,SENP1 inh,SENP6 inh,SENP7 block,SENP8 conf
CCCCn1c2ccc(F)cc2c2nnc(NN)nc21,0.4,70.9*,3.8,-0.2,10.7,3.5,15.0
Nc1ccc(C2=Nc3cccc4cccc(c34)N2)cc1,/,10.6,-10.5,-13.9,/,/,/
COCOc1ccc(C2CC(=O)c3c(OCOC)cc(OCOC)cc3O2)cc1 (centres undefined),-10.0,53.6*,-3.2,-0.9,-13.8,10.8,-2.4
CCCn1nc(C(=O)Nc2ccc3nc(N4CCOCC4)sc3c2)ccc1=O,-6.8,10.2,/,-0.4,-14.1,0.3,/
O=C(Nc1ccncc1)c1ccc2ccccc2c1,-10.2,16.7,4.7,0.6,-13.6,15.8,/
Cc1ccc2sc(NNC(=O)c3cc(=O)c4ccccc4o3)nc2c1C,93.5*,66.3*,-5.6,26.1,95.8*,19.0,24.7
CCN(CC)S(=O)(=O)c1ccc2c(c1)N(CC(=O)Nc1ccc(NC(C)=O)cc1)C(=O)CO2,0.6,22.6,0.0,1.5,-8.6,-5.0,/
O=C(CCC(=O)N1CCCC(Nc2ccccc2)C1)c1ccc(F)cc1 (centres undefined),-5.1,11.3,-12.1,2.6,19.6,1.5,/
CCCCOc1ccc(/C=N/NC(=S)Nc2cccc(C)c2C)cc1,1.1,40.0*,0.0,-0.7,3.2,11.9,5.0
O=C(Nc1ccccc1)c1ccccc1NC(=O)c1ccccc1C(=O)O,-17.5,-225.4,-0.4,1.8,-7.5,-11.6,/
C=C(C)C1CC=C(C)/C(=N/NC(=O)COc2ccccc2Cl)C1 (centres undefined),-1.7,11.7,1.4,-2.8,0.8,0.1,/
COc1nc(/C=C/N(C)C)c([N+](=O)[O-])c(OC)n1,3.6,43.1*,3.4,0.8,-0.4,-1.5,18.9
O=C1Cc2ccccc2C(=O)N1,/,80.9*,/,-9.2,/,/,84.2*
Cc1cc(C)nc(NNS(=O)(=O)c2ccc(Cl)cc2)n1,4.6,8.9,/,0.6,-3.7,5.0,/
CN(C)C1(CN=Cc2cc(Cl)cc([N+](=O)[O-])c2O)CCCCC1,1.1,40.3*,5.3,5.3,24.5,3.3,24.2
COc1ccccc1CNC(=O)[C@H](C)N1C(=O)N2CCc3c([nH]c4ccccc34)[C@@]2(C)C1=O,7.5,42.8*,2.6,3.0,-1.6,-0.1,14.0
O=C(NCc1ccccc1)c1cccc(COc2ccc3c(c2)CCC3)c1,6.8,-1.2,9.2,-5.0,24.5,-1.1,/
O=C(COC(=O)c1ccc([N+](=O)[O-])o1)NCc1ccc(F)cc1,-3.3,43.2*,/,-2.3,6.3,4.2,77.7*
